According to ChEMBL document CHEMBL3877272, “Synthesis and anti-mitotic activity of 6,7-dihydro-4H-isothiazolo[4,5-b]pyridin-5-ones: In vivo and cell-based studies” (Eur J Med Chem, 2017):
Active and inactive are the calls of the source.

Legend:
[1] = system: Paracentrotus lividus; experiment: Antimitotic activity in sea urchin embryo assessed as cleavage alteration exposed 8 to 15 mins after fertilization 45 to 55 mins before first mitotic cycle completion measured at 2.5 to 5.5 hrs post dose; assay type: functional
Method in brief: (§1)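 Paracentrotus lividus eggs, fertilized in filtered seawater, cultured as monolayer (up to 2000 embryos/mL) at room temperature. Exposed 8–15 min post-fertilization to 2-fold decreasing concentrations (DMSO stock diluted in EtOH; final DMSO ≤0.05%, EtOH ≤1%). Cleavage alteration scored at 8-cell, arrest at early blastula stage (2.5–5.5 h). Effective threshold concentration reported; duplicate measurements.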

[2] = system: Paracentrotus lividus; experiment: Antimitotic activity in sea urchin embryo assessed as cleavage arrest exposed 8 to 15 mins after fertilization 45 to 55 mins before first mitotic cycle completion measured at 2.5 to 5.5 hrs post dose; assay type: functional; method in brief: as §1
[3] = system: Paracentrotus lividus; experiment: Antimitotic activity in sea urchin free-swimming blastulae assessed as microtubule destabilization by measuring embryo spinning exposed 8 to 10 hrs after fertilization measured after 15 mins to 20 hrs; assay type: functional, Blastula
Method in brief: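 Free-swimming P. lividus blastulae just after hatching (8–10 h post-fertilization) from same culture, exposed in seawater to 2-fold decreasing concentrations (DMSO stock diluted in EtOH). Settling to well bottom with rapid spinning around animal-vegetal axis scored by light microscopy over 15 min–20 h. Effective threshold concentration; duplicate measurements.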

[4] = Solubility in seawater assessed as micro-crystal formation at 2 uM by light microscopy; assay type: physicochemical
Method in brief: (§2)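 Compound from 10 mM DMSO stock diluted 10-fold in 96% EtOH, added to seawater with sea urchin embryos; microcrystal formation checked by light microscopy.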

[5] = Antiproliferative activity against human NCI60 cells measured after 48 hrs by SRB assay; assay type: functional; conditions: NCI60, 48 h
[6] = Antiproliferative activity against human OVCAR8 cells measured after 3 to 4 days by Celltiter-Glo luminescent cell viability assay; assay type: functional; conditions: OVCAR-8
[7] = Antiproliferative activity against human NCI/ADR-RES cells measured after 3 to 4 days by Celltiter-Glo luminescent cell viability assay; assay type: functional
[8] = Antiproliferative activity against human Caov3 cells measured after 96 hrs by Celltiter-Glo assay; assay type: functional, cell-based; conditions: Caov-3, 96 h
Method in brief: (§3)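 Cells plated 24 h, then treated 96 h with 0.1% DMSO or concentrations […]; growth by CellTiter-Glo luminescence, normalized to DMSO control; IC50 from dose–response curves by logistic nonlinear regression; mean of three independent experiments.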

[9] = Antiproliferative activity against human TOV112D cells measured after 96 hrs by Celltiter-Glo assay; assay type: functional, cell-based; method in brief: as §3
[10] = Antiproliferative activity against human MDA-MB-231 cells measured after 96 hrs by Celltiter-Glo assay; assay type: functional, cell-based; conditions: MDA-MB-231, 96 h; method in brief: as §3
[11] = Antiproliferative activity against human MDA-MB-468 cells measured after 96 hrs by Celltiter-Glo assay; assay type: functional, cell-based; conditions: MDA-MB-468, 96 h; method in brief: as §3
[12] = Antiproliferative activity against human MDA-MB-468 cells measured after 48 hrs by SRB assay; assay type: functional, cell-based; conditions: MDA-MB-468, 48 h
[13] = Antiproliferative activity against human MDA-MB-435 cells measured after 96 hrs by Celltiter-Glo assay; assay type: functional, cell-based; conditions: MDA-MB-435, 96 h; method in brief: as §3
[14] = Antiproliferative activity against human MDA-MB-435 cells measured after 48 hrs by SRB assay; assay type: functional, cell-based; conditions: MDA-MB-435, 48 h
[15] = Antiproliferative activity against human NCI-H1975 cells measured after 96 hrs by Celltiter-Glo assay; assay type: functional, cell-based; conditions: NCI-H1975, 96 h; method in brief: as §3
[16] = Antiproliferative activity against human MDA-MB-DYT2 cells measured after 96 hrs by Celltiter-Glo assay; assay type: functional, cell-based; method in brief: as §3
[17] = system: Paracentrotus lividus; experiment: In vivo microtubule destabilizing activity in sea urchin embryo assessed as tuberculate egg formation exposed 8 to 15 mins after fertilization 45 to 55 mins before first mitotic cycle completion measured at 2.5 to 5.5 hrs post dose; assay type: functional
Method in brief: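 Paracentrotus lividus eggs from KCl-induced spawning, fertilized and cultured in filtered seawater at room temperature, up to 2000 embryos/mL. Compounds came from 10 mM DMSO stocks diluted 10-fold in 96% EtOH; tolerated solvent limits were 0.05% DMSO and 1% EtOH. Eggs were exposed to 2-fold decreasing concentrations and scored by light microscopy. The result is the effective threshold concentration, measured in duplicate.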

[18] = Antiproliferative activity against human NCI60 cells at 10 uM after 48 hrs by SRB assay relative to control; assay type: functional; conditions: NCI60, 48 h, read-out: GI
[19] = Solubility in seawater assessed as micro-crystal formation at 4 uM by light microscopy; assay type: physicochemical; method in brief: as §2
[20] = system: Paracentrotus lividus; experiment: Antimitotic activity in early pluteus stage of sea urchin embryo assessed as growth inhibition of skeletal spicules at 1 uM; assay type: functional, tissue-based; conditions: Spicule
Method in brief: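 P. lividus embryos (gametes by intracoelomic 0.5 M KCl, fertilized in filtered seawater, room temperature, paddle agitation 60 rpm); compound from 10 mM DMSO stock diluted 10-fold in 96% EtOH; growth of skeletal spicules scored by light microscopy at early pluteus stage.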

[21] = Solubility in DMSO; assay type: physicochemical
[22] = Solubility in seawater assessed as micro-crystal formation at 1 uM by light microscopy; assay type: physicochemical; method in brief: as §2
[23] = Antiproliferative activity against human A2780 cells measured after 3 days by Celltiter-Glo assay; assay type: functional, cell-based; conditions: A2780, 72 h
Method in brief: (§4)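 Cells in ATCC-recommended medium, STR-authenticated, mycoplasma-tested; 3-day exposure to varying concentrations; viability by CellTiter-Glo luminescence normalized to DMSO control; IC50 from logistic nonlinear regression; mean of three independent experiments.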

[24] = Antiproliferative activity against human A2780cis cells measured after 3 days by Celltiter-Glo assay; assay type: functional, cell-based; conditions: A2780cisR, 72 h; method in brief: as §4
[25] = Antiproliferative activity against human A2780/ADR cells measured after 3 days by Celltiter-Glo assay; assay type: functional, cell-based; conditions: 72 h; method in brief: as §4
[26] = Antiproliferative activity against human MOR cells measured after 3 days by Celltiter-Glo assay; assay type: functional, cell-based; conditions: 72 h; method in brief: as §4
[27] = Antiproliferative activity against human MOR/CPR cells measured after 3 days by Celltiter-Glo assay; assay type: functional, cell-based; conditions: 72 h; method in brief: as §4
[28] = Antiproliferative activity against human adriamycin-resistant MOR cells measured after 3 days by Celltiter-Glo assay; assay type: functional, cell-based; conditions: 72 h; method in brief: as §4
[29] = Cell cycle arrest in human NCI-H1975 cells assessed mitotic index by measuring level of phospho-histone H3 positive cells at 1 uM measured after 24 hrs by DNA dye based flow cytometry (reference value: 1.9); assay type: functional
[30] = Cell cycle arrest in human MDA-MB-468 cells assessed mitotic index by measuring level of phospho-histone H3 positive cells at 1 uM measured after 24 hrs by DNA dye based flow cytometry (reference value: 2.18); assay type: functional
[31] = Cell cycle arrest in human NCI-H1975 cells assessed as accumulation in G2/M phase at 1 uM measured after 24 hrs by DNA dye based flow cytometry (reference value: 20%); assay type: functional
Method in brief: (§5)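 Cells exposed to 1 µM compound or 0.1% DMSO for 24 h; stained with bivariate cell cycle kit (DNA dye); Sub-G1, G1, S and G2/M fractions by flow cytometry as mean percentage with standard error; two independent experiments in duplicate.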

[32] = Cell cycle arrest in human NCI-H1975 cells assessed as reduction in G1 phase at 1 uM measured after 24 hrs by DNA dye based flow cytometry; assay type: functional; method in brief: as §5
[33] = Cell cycle arrest in human NCI-H1975 cells assessed as reduction in S phase at 1 uM measured after 24 hrs by DNA dye based flow cytometry; assay type: functional; method in brief: as §5
[34] = Cell cycle arrest in human NCI-H1975 cells assessed as accumulation in sub-G1 phase at 1 uM measured after 24 hrs by DNA dye based flow cytometry; assay type: functional; method in brief: as §5
[35] = Cell cycle arrest in human MDA-MB-468 cells assessed as accumulation in sub-G1 phase at 1 uM measured after 24 hrs by DNA dye based flow cytometry; assay type: functional; method in brief: as §5
[36] = Cell cycle arrest in human MDA-MB-468 cells assessed as reduction in S phase at 1 uM measured after 24 hrs by DNA dye based flow cytometry; assay type: functional; method in brief: as §5
[37] = Cell cycle arrest in human MDA-MB-468 cells assessed as reduction in G1 phase at 1 uM measured after 24 hrs by DNA dye based flow cytometry; assay type: functional; method in brief: as §5
[38] = system: NCI-H1975; experiment: Induction of microtubule disintegration in human NCI-H1975 cells at 1 uM measured upto 24 hrs by Hoechst staining-based laser scanning microscopic method; assay type: cell-based
Method in brief: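 NCI-H1975 cells, 0.1% DMSO or 1 µM compound for 6, 16 and 24 h; paraformaldehyde-fixed, Triton-permeabilized, BSA-blocked, anti-β-tubulin (1:1000, overnight 4 °C) with Alexa Fluor 647 secondary, Hoechst nuclear counterstain; laser scanning confocal imaging.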

COc1ccc(-c2nsc3c2NC(=O)CC3c2cccc(OC)c2)cc1 (centres undefined)
EC [1]: 0.01 µM
EC [2]: 0.05 µM
EC [3]: 0.1 µM
solubility [4]: Insoluble
GI50 [5]: 1.55 µM
GI50 [6]: 3.22 µM
GI50 [7]: 0.42 µM
IC50 [8]: 1.48 µM
IC50 [9]: 0.808 µM
IC50 [10]: 1.39 µM
IC50 [11]: 0.662 µM
IC50 [12]: 0.395 µM
IC50 [13]: 0.591 µM
IC50 [14]: 0.282 µM
IC50 [15]: 1.98 µM
IC50 [16]: 1.91 µM

COc1cccc(C2CC(=O)Nc3c(-c4ccc(F)cc4)nsc32)c1 (centres undefined)
EC [1]: 1 µM
EC [2]: 4 µM
EC [3]: >4 µM
Activity [17]: Active
inhibition of growth at 10 µM [18]: 15.1%

O=C1CC(c2ccc(Cl)cc2)c2snc(-c3cccc(F)c3)c2N1 (centres undefined)
EC [1]: >4 µM
EC [2]: >4 µM
EC [3]: >4 µM
solubility [19]: Insoluble
inhibition of growth at 10 µM [18]: 16.5%

COc1cc(C2CC(=O)Nc3c(-c4ccc(F)cc4)nsc32)cc2c1OCO2 (centres undefined)
EC [1]: >4 µM
EC [2]: >4 µM
EC [3]: >4 µM
Activity [20]: Active
inhibition of growth at 10 µM [18]: 10.1%

COc1ccc(-c2nsc3c2NC(=O)CC3c2cc(OC)c3c(c2)OCO3)cc1 (centres undefined)
EC [1]: >4 µM
EC [2]: >4 µM
EC [3]: >4 µM
solubility [21]: Soluble

COc1cc(C2CC(=O)Nc3c(-c4ccc(F)cc4)nsc32)c(OC)c2c1OCO2 (centres undefined)
EC [1]: >4 µM
EC [2]: >4 µM
EC [3]: >4 µM
Activity [20]: Active

COc1ccc(-c2nsc3c2NC(=O)CC3c2cc3c(c(OC)c2OC)OCO3)cc1 (centres undefined)
EC [1]: 0.2 µM
EC [2]: 2 µM
EC [3]: >5 µM
Activity [17]: Active
inhibition of growth at 10 µM [18]: 26.9%

COc1cccc(C2CC(=O)Nc3c(-c4cccc(F)c4)nsc32)c1 (centres undefined)
EC [1]: 0.5 µM
EC [2]: 1 to 4 µM
EC [3]: >4 µM
solubility [19]: Insoluble
inhibition of growth at 10 µM [18]: 9.4%

COc1ccc(-c2nsc3c2NC(=O)CC3c2ccc3c(c2)OCO3)cc1 (centres undefined)
EC [1]: 0.01 µM
EC [2]: 0.1 µM
EC [3]: 0.2 µM
solubility [22]: Insoluble
GI50 [5]: 1.55 µM
GI50 [6]: 3.04 µM
GI50 [7]: 0.524 µM

O=C1CC(c2ccc(F)cc2)c2snc(-c3cccc(F)c3)c2N1 (centres undefined)
EC [1]: 1 µM
EC [2]: 4 µM
EC [3]: >4 µM
Activity [17]: Active

COc1ccc(-c2nsc3c2NC(=O)CC3c2ccsc2)cc1 (centres undefined)
EC [1]: 0.002 µM
EC [2]: 0.005 µM
EC [3]: 0.1 µM
GI50 [5]: 0.302 µM
IC50 [8]: 0.152 µM
IC50 [9]: 0.136 µM
IC50 [10]: 0.192 µM
IC50 [11]: 0.163 µM
IC50 [12]: 0.117 µM
IC50 [13]: 0.0807 µM
IC50 [14]: 0.0235 µM
IC50 [15]: 0.254 µM
IC50 [16]: 0.309 µM
IC50 [23]: 0.229 µM
IC50 [24]: 0.187 µM
IC50 [25]: 0.355 µM
IC50 [26]: 0.702 µM
IC50 [27]: 0.321 µM
IC50 [28]: 0.063 µM
Activity index [29]: 6.95
Activity index [30]: 11.3
Activity [31]: 30%
Activity [32]: Active
Activity [33]: Active
Activity [34]: Active
Activity [35]: Active
Activity [36]: Active
Activity [37]: Active
Activity [38]: Active

O=C1CC(c2ccc(F)cc2)c2snc(-c3ccc(F)cc3)c2N1 (centres undefined)
EC [1]: 1 µM
EC [2]: 4 µM
EC [3]: >4 µM
solubility [19]: Insoluble
inhibition of growth at 10 µM [18]: 4.2%
